Experimental data taken from ChEMBL document CHEMBL4359929, “Piperidine and piperazine inhibitors of fatty acid amide hydrolase targeting excitotoxic pathology” (Bioorg Med Chem, 2019).
Active and inactive are the calls of the source. The calls are words filed in the database; no cut-off is given here.

Key:
[1] = target: T1, Fatty-acid amide hydrolase 1 (Homo sapiens, UniProt O00519); experiment: Inhibition of human recombinant MBP-tagged FAAH expressed in Escherichia coli cells using AAMCA as substrate incubated for 15 mins followed by substrate addition and measured after every 20 mins for 4 hrs by fluorescence based assay
T1 sequence (O00519 whole entry): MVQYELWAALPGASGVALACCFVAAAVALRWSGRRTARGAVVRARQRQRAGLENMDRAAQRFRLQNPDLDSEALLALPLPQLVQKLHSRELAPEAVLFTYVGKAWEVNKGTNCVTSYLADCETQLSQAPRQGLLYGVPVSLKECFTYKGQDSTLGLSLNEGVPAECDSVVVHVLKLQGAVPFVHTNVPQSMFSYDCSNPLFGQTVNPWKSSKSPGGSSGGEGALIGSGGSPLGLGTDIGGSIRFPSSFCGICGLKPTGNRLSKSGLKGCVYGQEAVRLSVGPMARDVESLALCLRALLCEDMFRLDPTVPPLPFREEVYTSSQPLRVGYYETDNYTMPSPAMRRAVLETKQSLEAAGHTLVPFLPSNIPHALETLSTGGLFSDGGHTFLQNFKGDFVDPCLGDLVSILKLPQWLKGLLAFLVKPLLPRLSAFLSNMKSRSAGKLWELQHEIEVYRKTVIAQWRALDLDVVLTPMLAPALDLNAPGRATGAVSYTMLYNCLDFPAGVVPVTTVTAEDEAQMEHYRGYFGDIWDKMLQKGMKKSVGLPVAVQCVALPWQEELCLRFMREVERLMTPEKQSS
Method in brief: (§1)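 Fluorescent enzyme assay in throughput format. Human recombinant FAAH or purified rat FAAH used arachidonoyl 7-amino-4-methylcoumarin amide as substrate; human recombinant MGL was run by a similar fluorometric procedure.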

[2] = target: T2, Fatty-acid amide hydrolase 1 (Rattus norvegicus, UniProt P97612); experiment: Inhibition of rat recombinant His/GST-tagged FAAH expressed in Escherichia coli cells using AAMCA as substrate incubated for 15 mins followed by substrate addition and measured after every 20 mins for 4 hrs by fluorescence based assay; method in brief: as §1
T2 sequence (P97612 whole entry): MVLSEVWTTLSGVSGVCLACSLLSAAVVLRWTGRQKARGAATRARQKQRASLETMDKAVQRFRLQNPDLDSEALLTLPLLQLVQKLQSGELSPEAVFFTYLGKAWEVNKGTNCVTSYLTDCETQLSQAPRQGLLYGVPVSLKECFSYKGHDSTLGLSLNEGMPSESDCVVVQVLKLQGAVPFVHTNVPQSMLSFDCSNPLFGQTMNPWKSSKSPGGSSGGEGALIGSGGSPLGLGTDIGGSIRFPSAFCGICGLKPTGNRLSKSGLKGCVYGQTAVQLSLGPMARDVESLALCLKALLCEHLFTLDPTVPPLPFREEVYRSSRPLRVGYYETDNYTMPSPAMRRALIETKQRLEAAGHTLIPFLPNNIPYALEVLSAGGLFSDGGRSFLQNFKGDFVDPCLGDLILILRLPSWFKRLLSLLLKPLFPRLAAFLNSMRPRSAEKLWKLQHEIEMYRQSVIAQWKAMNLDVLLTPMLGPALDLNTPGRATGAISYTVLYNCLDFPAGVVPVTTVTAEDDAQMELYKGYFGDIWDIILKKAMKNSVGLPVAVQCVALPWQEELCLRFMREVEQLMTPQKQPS

[3] = target: T3, Monoglyceride lipase (Homo sapiens, UniProt Q99685); experiment: Inhibition of human recombinant His-tagged MGL expressed in Escherichia coli BL21 DE3 cells using AHMMCE as substrate preincubated with enzyme for 15 mins followed by substrate addition and measured after every 15 mins for 3 hrs by fluorescence based assay; method in brief: as §1
T3 sequence (Q99685 whole entry): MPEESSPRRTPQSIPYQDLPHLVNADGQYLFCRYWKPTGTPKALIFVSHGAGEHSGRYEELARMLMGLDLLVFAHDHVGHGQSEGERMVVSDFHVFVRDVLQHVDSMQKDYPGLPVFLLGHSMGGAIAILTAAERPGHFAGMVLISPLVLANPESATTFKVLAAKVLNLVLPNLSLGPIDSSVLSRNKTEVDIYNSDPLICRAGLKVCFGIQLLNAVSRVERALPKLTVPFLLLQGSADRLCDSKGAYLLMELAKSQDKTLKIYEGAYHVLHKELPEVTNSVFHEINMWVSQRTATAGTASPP

[4] = Stability in human liver microsomes assessed as half life; type: ADME, Microsome
Method in brief: (§2)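 Stability assessed as half-life in human, rat and mouse plasma and gastric fluid, and in human, rat and mouse liver microsomal preparations.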

[5] = Stability in rat liver microsomes assessed as half life; type: ADME, Microsome; method in brief: as §2
[6] = Stability in mouse liver microsomes assessed as half life; type: ADME, Microsome; method in brief: as §2
[7] = Stability in human plasma assessed as half life; type: ADME, cell-free; method in brief: as §2
[8] = Stability in rat plasma assessed as half life; type: ADME, cell-free; method in brief: as §2
[9] = Stability in mouse plasma assessed as half life; type: ADME, cell-free; method in brief: as §2
[10] = Stability in human gastric fluid assessed as half life; type: ADME, tissue-based, Gastric juice; method in brief: as §2
[11] = Stability in rat gastric fluid assessed as half life; type: ADME, tissue-based, Gastric juice; method in brief: as §2
[12] = Stability in mouse gastric fluid assessed as half life; type: ADME, tissue-based, Gastric juice; method in brief: as §2
[13] = Drug concentration in plasma (unknown origin) at 2 mg/kg, iv measured after 15 mins; type: ADME, organism-based
Method in brief: (§3)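 Cassette pharmacokinetics: compounds given together at 2 mg/kg iv; brain and plasma levels (µg/mL) measured at 15 min.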

[14] = Drug concentration in brain (unknown origin) at 2 mg/kg, iv measured after 15 mins; type: ADME, organism-based; details: read-out: Ct; method in brief: as §3
[15] = species: Homo sapiens; experiment: Selectivity ratio of IC50 for human recombinant His-tagged MGL expressed in Escherichia coli BL21 DE3 cells to IC50 for human recombinant MBP-tagged FAAH expressed in Escherichia coli cells by fluorescence based assay
[16] = species: Homo sapiens; experiment: Selectivity ratio of IC50 for human full length ABHD6 expressed in Escherichia coli cells to IC50 for human recombinant MBP-tagged FAAH expressed in Escherichia coli cells by fluorescence based assay
[17] = target: Cannabinoid receptor 1 (Rattus norvegicus) (UniProt P20272); experiment: Displacement of [3H]CP55940 from CB1 receptor in rat brain by competition-equilibrium binding analysis; type: tissue-based
Method in brief: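 Rat brain membranes as CB1 source; competition-equilibrium binding against [3H]CP-55,940.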
Target sequence in this assay (P20272 whole entry): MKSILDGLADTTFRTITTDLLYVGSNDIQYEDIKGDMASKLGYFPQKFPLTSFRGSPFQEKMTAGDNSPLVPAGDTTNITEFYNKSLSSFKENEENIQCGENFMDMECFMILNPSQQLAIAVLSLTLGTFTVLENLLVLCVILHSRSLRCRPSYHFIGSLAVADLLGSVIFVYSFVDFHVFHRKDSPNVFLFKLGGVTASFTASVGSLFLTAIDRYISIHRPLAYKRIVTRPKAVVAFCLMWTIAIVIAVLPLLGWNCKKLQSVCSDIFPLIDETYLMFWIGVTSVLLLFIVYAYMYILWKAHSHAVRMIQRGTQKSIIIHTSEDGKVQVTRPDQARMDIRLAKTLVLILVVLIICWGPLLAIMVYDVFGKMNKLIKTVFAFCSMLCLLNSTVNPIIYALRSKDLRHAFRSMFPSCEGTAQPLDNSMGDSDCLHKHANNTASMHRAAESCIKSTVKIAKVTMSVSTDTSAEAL

[18] = target: Cannabinoid receptor 2 (Mus musculus) (UniProt P47936); experiment: Displacement of [3H]CP55940 from mouse CB2 receptor expressed in HEK293 cells by competition-equilibrium binding analysis; type: cell-based
Method in brief: (§4)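 HEK293 cell membranes expressing mouse or human CB2; competition-equilibrium binding against [3H]CP-55,940.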

[19] = target: Cannabinoid receptor 2 (Homo sapiens) (UniProt P34972); experiment: Displacement of [3H]CP55940 from human CB2 receptor expressed in HEK293 cells by competition-equilibrium binding analysis; type: cell-based; method in brief: as §4
[20] = Selectivity ratio of IC50 for human recombinant His-tagged MGL expressed in Escherichia coli BL21 DE3 cells to IC50 for rat recombinant His/GST-tagged FAAH expressed in Escherichia coli cells by fluorescence based assay
[21] = Selectivity ratio of IC50 for human full length ABHD6 expressed in Escherichia coli cells to IC50 for rat recombinant His/GST-tagged FAAH expressed in Escherichia coli cells by fluorescence based assay
[22] = target: Cannabinoid receptor 1 (Rattus norvegicus) (UniProt P20272); experiment: Displacement of [3H]CP55940 from CB1 receptor in rat brain by competition-equilibrium binding analysis
Target sequence in this assay (P20272 whole entry, looked up): as the sequence (P20272 whole entry) above

[23] = target: T4, Fatty-acid amide hydrolase 1 (Rattus norvegicus) (UniProt P97612); experiment: Inhibition of rat recombinant His/GST-tagged FAAH expressed in Escherichia coli cells at 1 uM using AAMCA as substrate incubated for 15 mins followed by substrate addition and measured after every 20 mins for 4 hrs by fluorescence based assay relative to control
T4 sequence (whole entry): T2 sequence (P97612 whole entry)
Method in brief: (§5)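 Fluorescent FAAH assay with arachidonoyl 7-amino-4-methylcoumarin amide as substrate; compound tested at a single concentration of 1 µM; percent inhibition reported.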

[24] = target: T5, Fatty-acid amide hydrolase 1 (Homo sapiens) (UniProt O00519); experiment: Inhibition of human recombinant MBP-tagged FAAH expressed in Escherichia coli cells at 1 uM using AAMCA as substrate incubated for 15 mins followed by substrate addition and measured after every 20 mins for 4 hrs by fluorescence based assay relative to control; method in brief: as §5
T5 sequence (whole entry): T1 sequence (O00519 whole entry)

Chain of Cannabinoid receptor 2 (Mus musculus) (P47936 whole entry): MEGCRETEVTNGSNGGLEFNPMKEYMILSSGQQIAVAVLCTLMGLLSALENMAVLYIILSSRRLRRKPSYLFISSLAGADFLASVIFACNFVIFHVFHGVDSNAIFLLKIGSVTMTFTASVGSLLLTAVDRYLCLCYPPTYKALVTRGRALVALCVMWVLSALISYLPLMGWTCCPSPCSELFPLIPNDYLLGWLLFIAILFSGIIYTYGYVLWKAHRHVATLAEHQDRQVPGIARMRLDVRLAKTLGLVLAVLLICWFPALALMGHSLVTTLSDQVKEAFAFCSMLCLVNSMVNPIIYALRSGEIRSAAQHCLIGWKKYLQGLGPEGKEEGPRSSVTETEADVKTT
Chain of Cannabinoid receptor 2 (Homo sapiens) (P34972 whole entry): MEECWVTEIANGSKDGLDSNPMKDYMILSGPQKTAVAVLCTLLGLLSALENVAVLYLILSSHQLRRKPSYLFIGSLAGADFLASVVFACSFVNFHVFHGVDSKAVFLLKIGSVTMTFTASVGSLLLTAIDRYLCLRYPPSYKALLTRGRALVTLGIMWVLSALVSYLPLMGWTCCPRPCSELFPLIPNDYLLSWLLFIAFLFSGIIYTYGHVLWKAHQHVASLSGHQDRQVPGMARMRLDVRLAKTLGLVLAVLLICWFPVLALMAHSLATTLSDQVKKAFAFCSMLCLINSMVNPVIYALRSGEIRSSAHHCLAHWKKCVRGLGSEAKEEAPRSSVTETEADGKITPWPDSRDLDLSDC

SMILES | IC50 [1] [nM] | IC50 [2] [nM] | IC50 [3] [nM] | half-life [4] [min] | half-life [5] [min] | half-life [6] [min] | half-life [7] [min] | half-life [8] [min] | half-life [9] [min] | half-life [10] [min] | half-life [11] [min] | Ratio IC50 [15] | Ratio IC50 [16] | Activity [17] | Activity [18] | Activity [19] | Ratio IC50 [20] | Ratio IC50 [21] | Activity [22] | inhibition [23] | also measured
O=C(Oc1cccc(N2CCOCC2)c1)N1CCC(c2ccc(F)cc2)CC1 | 16.3 | 2.93 | > 1000 | 15 to 25 | 15 to 25 | 15 to 25 | > 60 | > 60 | > 60 | > 60 | > 60 | > 1000 | > 1000 | inactive | inactive | inactive | > 1000 | > 1000 | inactive | – | half-life [12]: > 60 min; concentration at 0.25 h [13]: 506 ng/mL; concentration at 0.25 h [14]: 508 ng/mL
O=C(Oc1cccc(N2CCS(=O)(=O)CC2)c1)N1CCN(c2ccc(F)cc2)CC12CC2 | – | – | – | – | – | – | – | – | – | – | – | – | – | inactive | inactive | inactive | – | – | inactive | 54% | –
O=C(Oc1cccc(N2CCS(=O)(=O)CC2)c1)N1CCC2(CC1)COC2 | – | – | > 1000 | – | – | – | – | – | – | – | – | > 1000 | > 1000 | inactive | inactive | inactive | > 1000 | > 1000 | inactive | inactive | inhibition [24]: inactive
CN1CCN(c2cccc(OC(=O)N3CCC(c4ccc(F)cc4)CC3)c2)CC1 | 33.2 | 9.4 | > 1000 | 15 to 25 | 15 to 25 | 15 to 25 | > 60 | > 60 | > 60 | > 60 | > 60 | > 1000 | > 1000 | inactive | inactive | inactive | > 1000 | > 1000 | inactive | – | half-life [12]: > 60 min
COc1ccc(N2CCN(C(=O)Oc3cccc(N4CCS(=O)(=O)CC4)c3)[C@@H](C(C)C)C2)cc1 | – | – | – | – | – | – | – | – | – | – | – | – | – | inactive | inactive | inactive | – | – | inactive | inactive | inhibition [24]: inactive
C[C@@H]1CN(C(=O)Oc2cccc(N3CCS(=O)(=O)CC3)c2)[C@@H](C)CN1c1ccc(F)cc1 | – | – | – | – | – | – | – | – | – | – | – | – | – | inactive | inactive | inactive | – | – | inactive | 35% | –
